Calls of active or inactive are those of the source. The calls are words filed in the database; no cut-off is given here.
Key:
[1] = target: Somatostatin receptor type 1 (Homo sapiens, UniProt P30872); assay: Binding affinity to human SST1 receptor expressed in CHO cells; format: cell-based
[2] = Activation of glucose-stimulated insulin secretion in C57BL/6J mouse pancreatic islets at 10 uM after 1 hr by ELISA in presence of 2 mM glucose; format: functional; conditions: Pancreatic islet
Outline: (§1)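 Pancreatic islets were isolated from normal C57BL/6J mice. Insulin secretion was measured at 2 and 16 mM glucose. Treatments were test agent at 10 μM, octreotide at 50 nM, the two combined, DMSO as negative control and GLP-1 at 10 nM as positive control. n = 4.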

Mus musculus [3] = assay: Antidiabetic activity in lean C57BL/6N mouse assessed as reduction in dextrose-induced glucose excursion at 10 mg/kg, po administered 1 hr before dextrose challenge measured by oral glucose tolerance test; format: functional; set-up: scale not given: the % may be the effect or the level left
Outline: (§2)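 Lean C57BL/6N Tac mice were fasted 5–6 h, then given test agent at 2 or 10 mg/kg 1 h before a dextrose challenge. Glucose tolerance was tested with ip dextrose (ipGTT) or oral dextrose (OGTT). Blood glucose excursion was followed and compared with dextrose alone.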

[4] = target: Somatostatin receptor type 2 (Homo sapiens, UniProt P30874); assay: Binding affinity to human SST2 receptor expressed in CHO cells; format: cell-based
Somatostatin receptor type 2 (Homo sapiens, UniProt P30874), sequence (P30874 whole entry): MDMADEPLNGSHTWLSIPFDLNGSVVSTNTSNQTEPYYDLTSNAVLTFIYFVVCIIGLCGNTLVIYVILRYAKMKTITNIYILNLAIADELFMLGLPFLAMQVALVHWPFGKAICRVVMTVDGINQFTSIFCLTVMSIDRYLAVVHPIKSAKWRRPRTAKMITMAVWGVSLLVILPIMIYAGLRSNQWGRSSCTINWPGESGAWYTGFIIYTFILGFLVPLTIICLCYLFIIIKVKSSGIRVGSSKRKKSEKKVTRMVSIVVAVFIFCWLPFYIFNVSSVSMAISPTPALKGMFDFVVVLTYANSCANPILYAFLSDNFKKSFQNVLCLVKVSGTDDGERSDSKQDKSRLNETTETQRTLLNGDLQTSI

Mus musculus [5] = assay: Antidiabetic activity in lean C57BL/6N mouse assessed as reduction in dextrose-induced glucose excursion at 2 mg/kg, po administered 1 hr before dextrose challenge measured by intraperitoneal glucose tolerance test; format: functional; set-up: scale not given: the % may be the effect or the level left; outline: as §2
[6] = target: T1, Somatostatin receptor type 5 (Mus musculus, UniProt O08858); assay: Binding affinity to mouse SST5 receptor expressed in CHO cells; format: cell-based
T1 sequence (O08858 whole entry): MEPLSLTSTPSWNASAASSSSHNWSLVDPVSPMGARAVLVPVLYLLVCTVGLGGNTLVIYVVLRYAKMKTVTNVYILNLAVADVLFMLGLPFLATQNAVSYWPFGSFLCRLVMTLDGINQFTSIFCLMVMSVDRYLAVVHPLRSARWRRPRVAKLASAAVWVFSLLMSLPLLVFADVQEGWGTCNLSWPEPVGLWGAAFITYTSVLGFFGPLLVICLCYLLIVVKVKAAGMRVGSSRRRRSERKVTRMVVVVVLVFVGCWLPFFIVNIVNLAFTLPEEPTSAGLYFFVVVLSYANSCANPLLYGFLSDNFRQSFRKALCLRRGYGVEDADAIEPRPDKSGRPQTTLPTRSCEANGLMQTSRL

[7] = target: Somatostatin receptor type 4 (Homo sapiens, UniProt P31391); assay: Binding affinity to human SST4 receptor expressed in CHO cells; format: cell-based
Somatostatin receptor type 4 (Homo sapiens, UniProt P31391), sequence (P31391 whole entry): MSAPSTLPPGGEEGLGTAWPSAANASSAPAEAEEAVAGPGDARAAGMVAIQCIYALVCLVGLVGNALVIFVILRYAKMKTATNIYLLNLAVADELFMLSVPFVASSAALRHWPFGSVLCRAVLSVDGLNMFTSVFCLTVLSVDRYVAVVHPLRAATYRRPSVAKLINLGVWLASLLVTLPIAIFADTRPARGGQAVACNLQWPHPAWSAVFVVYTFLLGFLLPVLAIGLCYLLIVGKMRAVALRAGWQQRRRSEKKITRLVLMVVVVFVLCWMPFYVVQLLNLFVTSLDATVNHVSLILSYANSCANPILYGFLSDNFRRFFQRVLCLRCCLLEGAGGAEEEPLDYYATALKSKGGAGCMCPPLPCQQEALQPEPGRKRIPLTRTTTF

Mus musculus [8] = assay: Antidiabetic activity in sst3-wild-type lean C57BL/6N mouse assessed as reduction in dextrose-induced glucose excursion at 10 mg/kg, po administered 1 hr before dextrose challenge measured by intraperitoneal glucose tolerance test; format: functional; set-up: scale not given: the % may be the effect or the level left
Outline: (§3)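 Wild-type and sst3 knockout mice were studied side by side in an ipGTT. They were predosed with 10 mg/kg 1 h before a 2 g/kg dextrose challenge. Read-out was total blood glucose AUC, compared with dextrose alone.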

Mus musculus [9] = assay: Antidiabetic activity in lean C57BL/6N mouse assessed as reduction in dextrose-induced glucose excursion at 2 mg/kg, po administered 1 hr before dextrose challenge measured by oral glucose tolerance test; format: functional; set-up: scale not given: the % may be the effect or the level left; outline: as §2
[10] = Activation of glucose-stimulated insulin secretion in C57BL/6J mouse pancreatic islets at 10 uM after 1 hr by ELISA in presence of 16 mM glucose and 50 nM sst3 agonist octreotide; format: functional; conditions: Pancreatic islet; outline: as §1
[11] = Cmax in C57BL/6N mouse at 2 mg/kg, po; format: ADME, organism-based; set-up: dose 2 mg/kg, route oral; conditions: in vivo
[12] = target: T2, Somatostatin receptor type 3 (Homo sapiens, UniProt P32745); assay: Displacement of [125I]SS-14 from human SST3 receptor expressed in CHO cells after 60 mins by scintillation counting; format: cell-based
T2 sequence (P32745 whole entry): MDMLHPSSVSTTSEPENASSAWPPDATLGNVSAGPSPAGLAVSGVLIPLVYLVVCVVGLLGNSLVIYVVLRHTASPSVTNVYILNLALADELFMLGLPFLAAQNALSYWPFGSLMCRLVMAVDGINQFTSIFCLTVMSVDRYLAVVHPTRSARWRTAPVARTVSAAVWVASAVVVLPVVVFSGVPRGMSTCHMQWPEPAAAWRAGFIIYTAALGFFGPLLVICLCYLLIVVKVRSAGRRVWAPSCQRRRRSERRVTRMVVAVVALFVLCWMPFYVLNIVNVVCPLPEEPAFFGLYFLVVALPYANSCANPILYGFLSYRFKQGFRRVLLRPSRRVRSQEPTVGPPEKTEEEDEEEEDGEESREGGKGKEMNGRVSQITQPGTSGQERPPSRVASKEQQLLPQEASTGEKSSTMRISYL

Mus musculus [13] = assay: Antidiabetic activity in lean C57BL/6N mouse assessed as reduction in dextrose-induced glucose excursion at 10 mg/kg, po administered 1 hr before dextrose challenge measured by intraperitoneal glucose tolerance test; format: functional; set-up: scale not given: the % may be the effect or the level left; outline: as §2
Mus musculus [14] = assay: Antidiabetic activity in po dosed lean C57BL/6N mouse assessed as reduction in dextrose-induced glucose excursion administered 1 hr before dextrose challenge measured by glucose tolerance test; format: functional, organism-based; outline: as §2
[15] = target: Somatostatin receptor type 1 (Mus musculus, UniProt P30873); assay: Binding affinity to mouse SST1 receptor expressed in CHO cells; format: cell-based
Somatostatin receptor type 1 (Mus musculus, UniProt P30873), sequence (P30873 whole entry): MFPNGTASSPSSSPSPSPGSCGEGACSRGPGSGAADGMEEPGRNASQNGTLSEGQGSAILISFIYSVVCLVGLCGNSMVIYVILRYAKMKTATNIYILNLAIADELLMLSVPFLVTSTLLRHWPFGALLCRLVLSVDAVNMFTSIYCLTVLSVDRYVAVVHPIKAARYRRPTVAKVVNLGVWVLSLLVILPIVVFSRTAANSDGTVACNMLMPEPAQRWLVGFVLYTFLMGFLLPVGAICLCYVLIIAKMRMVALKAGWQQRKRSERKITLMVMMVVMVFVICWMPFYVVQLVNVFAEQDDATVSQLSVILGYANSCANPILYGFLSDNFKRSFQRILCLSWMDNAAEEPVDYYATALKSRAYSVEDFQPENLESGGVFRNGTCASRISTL

[16] = Volume of distribution at steady state in C57BL/6N mouse at 1 mg/kg, iv and 2 mg/kg, po; format: ADME, organism-based; conditions: in vivo, read-out: Vdss
[17] = Clearance in C57BL/6N mouse at 1 mg/kg, iv and 2 mg/kg, po; format: ADME, organism-based; conditions: in vivo
Mus musculus [18] = assay: Antidiabetic activity in sst3-knockout lean C57BL/6N mouse assessed as reduction in dextrose-induced glucose excursion at 10 mg/kg, po administered 1 hr before dextrose challenge measured by intraperitoneal glucose tolerance test; format: functional, organism-based; set-up: dose 10 mg/kg; outline: as §3
[19] = Half life in C57BL/6N mouse at 1 mg/kg, iv and 2 mg/kg, po; format: ADME, organism-based; conditions: in vivo
Mus musculus [20] = assay: Dose normalized AUC in C57BL/6N mouse at 2 mg/kg, po; format: ADME, organism-based; set-up: dose 2 mg/kg, route oral; conditions: in vivo
Mus musculus [21] = assay: Antidiabetic activity in sst3-knockout lean C57BL/6N mouse assessed as elevation in plasma insulin level at 10 mg/kg, po administered 1 hr before dextrose challenge measured after 10 mins; format: functional, organism-based; set-up: dose 10 mg/kg
Outline: (§4)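 Wild-type and sst3 knockout mice were predosed at −60 min with 10 mg/kg, then given a dextrose challenge. Plasma insulin was measured 10 min after dextrose. n = 5.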

[22] = target: Somatostatin receptor type 2 (Mus musculus, UniProt P30875); assay: Binding affinity to mouse SST2 receptor expressed in CHO cells; format: cell-based
Somatostatin receptor type 2 (Mus musculus, UniProt P30875), sequence (P30875 whole entry): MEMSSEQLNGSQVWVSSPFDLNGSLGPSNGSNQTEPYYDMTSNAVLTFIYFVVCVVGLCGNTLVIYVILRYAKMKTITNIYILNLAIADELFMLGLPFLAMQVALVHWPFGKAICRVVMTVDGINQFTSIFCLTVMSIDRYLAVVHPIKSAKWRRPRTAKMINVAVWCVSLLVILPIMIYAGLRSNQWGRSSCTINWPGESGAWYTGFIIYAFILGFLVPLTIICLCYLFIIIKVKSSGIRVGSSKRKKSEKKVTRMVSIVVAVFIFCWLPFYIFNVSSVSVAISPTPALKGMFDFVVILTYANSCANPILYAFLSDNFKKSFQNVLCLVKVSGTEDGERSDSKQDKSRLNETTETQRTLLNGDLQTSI

Mus musculus [23] = assay: Antidiabetic activity in wild-type lean C57BL/6N mouse assessed as elevation in plasma insulin level at 10 mg/kg, po administered 1 hr before dextrose challenge measured after 10 mins; format: functional; outline: as §4
[24] = target: Somatostatin receptor type 5 (Homo sapiens, UniProt P35346); assay: Binding affinity to human SST5 receptor expressed in CHO cells; format: cell-based
Somatostatin receptor type 5 (Homo sapiens, UniProt P35346), sequence (P35346 whole entry): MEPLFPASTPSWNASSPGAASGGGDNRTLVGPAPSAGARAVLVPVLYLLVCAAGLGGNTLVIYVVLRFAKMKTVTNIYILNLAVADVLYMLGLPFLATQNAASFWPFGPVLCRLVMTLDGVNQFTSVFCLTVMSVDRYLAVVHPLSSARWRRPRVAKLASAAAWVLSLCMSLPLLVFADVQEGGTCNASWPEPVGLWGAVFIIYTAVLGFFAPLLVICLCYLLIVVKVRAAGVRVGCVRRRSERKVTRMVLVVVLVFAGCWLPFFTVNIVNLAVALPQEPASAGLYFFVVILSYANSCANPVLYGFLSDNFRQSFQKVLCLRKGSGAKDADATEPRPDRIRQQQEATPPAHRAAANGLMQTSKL

[25] = target: T2, Somatostatin receptor type 3; format: functional, cell-based, CHO
[26] = target: T3, Somatostatin receptor type 3 (Mus musculus, UniProt P30935); assay: Displacement of [125I]SS-14 from mouse SST3 receptor expressed in CHO cells after 60 mins by scintillation counting; format: cell-based
T3 sequence (P30935 whole entry): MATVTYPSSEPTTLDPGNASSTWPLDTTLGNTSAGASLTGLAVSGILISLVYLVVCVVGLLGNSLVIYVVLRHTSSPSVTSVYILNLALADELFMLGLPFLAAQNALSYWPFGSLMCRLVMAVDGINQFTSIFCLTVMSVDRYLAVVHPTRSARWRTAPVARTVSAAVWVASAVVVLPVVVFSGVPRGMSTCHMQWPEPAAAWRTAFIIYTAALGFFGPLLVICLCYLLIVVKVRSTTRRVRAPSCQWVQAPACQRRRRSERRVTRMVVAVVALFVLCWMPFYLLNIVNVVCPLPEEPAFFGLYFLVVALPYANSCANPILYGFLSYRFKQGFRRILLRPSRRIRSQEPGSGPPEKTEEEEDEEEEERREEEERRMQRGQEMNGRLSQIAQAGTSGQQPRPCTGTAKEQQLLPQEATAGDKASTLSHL
Outline: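 Competition binding at mouse sst3, read at steady-state equilibrium. Read-out is IC50.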

[27] = Oral bioavailability in C57BL/6N mouse at 2 mg/kg; format: ADME, organism-based; conditions: in vivo
[28] = Activation of glucose-stimulated insulin secretion in C57BL/6J mouse pancreatic islets at 10 uM after 1 hr by ELISA in presence of 16 mM glucose relative to DMSO; format: functional; conditions: Pancreatic islet; outline: as §1
[29] = target: T3, Somatostatin receptor type 3; assay: Antagonist activity at mouse SST3 receptor expressed in CHO cells assessed as inhibition of forskolin/SS-14-stimulated cAMP accumulation preincubated for 15 mins before SS-14 challenge measured after 1 hr by time-resolved fluorescence analysis; format: functional, cell-based
Outline: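 Functional antagonism at mouse sst3 against SS-14, run as a cAMP accumulation challenge after the test molecule is prebound. Read-out is IC50.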

[30] = target: Somatostatin receptor type 4 (Mus musculus, UniProt P49660); assay: Binding affinity to mouse SST4 receptor expressed in CHO cells; format: cell-based
Somatostatin receptor type 4 (Mus musculus, UniProt P49660), sequence (P49660 as listed by the source): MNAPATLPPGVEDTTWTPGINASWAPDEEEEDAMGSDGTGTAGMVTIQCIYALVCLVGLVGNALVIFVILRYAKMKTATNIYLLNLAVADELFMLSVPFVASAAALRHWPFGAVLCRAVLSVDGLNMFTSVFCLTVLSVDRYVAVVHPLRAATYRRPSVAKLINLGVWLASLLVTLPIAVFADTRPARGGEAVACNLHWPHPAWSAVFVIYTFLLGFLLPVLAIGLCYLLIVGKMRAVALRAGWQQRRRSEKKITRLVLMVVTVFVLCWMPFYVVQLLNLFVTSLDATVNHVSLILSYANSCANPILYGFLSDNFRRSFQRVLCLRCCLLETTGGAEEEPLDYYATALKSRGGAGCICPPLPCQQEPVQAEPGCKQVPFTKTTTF

[31] = target: Voltage-gated L-type calcium channel (Homo sapiens, UniProt Q13936+Q13698+Q01668+O60840); assay: Binding affinity to L-type calcium channel

Somatostatin receptor type 1 (Homo sapiens, UniProt P30872), sequence (P30872 whole entry): as the sequence (P30873 whole entry) above, with A25G, C26G, S32A, A385T, S389T counted along it

For `c1ccc(-c2c[nH]c([C@H]3Cc4c([nH]c5ccccc45)[C@@H](C4CCOCC4)N3)n2)cc1`, the IC50 [1] was greater than 1 µM, the Activity [2] was “inactive” and the Activity (Mus musculus [3]) was 67%. For the same compound, the IC50 [4] was greater than 1 µM, the Activity (Mus musculus [5]) was 58% and the IC50 [6] was greater than 10 µM. It also gave an IC50 [7] greater than 1 µM, an Activity (Mus musculus [8]) of 26% and an Activity (Mus musculus [9]) of 66%. The Activity [10] was “Active”, the Cmax [11] was 840 nM and the IC50 [12] was 0.014 µM. For the same compound, the Activity (Mus musculus [13]) was 78%, the Activity (Mus musculus [14]) was “Dose-dependent effect” and the IC50 [15] was greater than 10 µM. The Vd [16] was 1.6 L/kg, the clearance [17] was 15 mL/min/kg and the Activity (Mus musculus [18]) was “inactive”. The half-life [19] was 1.6 h, the AUC/dose (Mus musculus [20]) was 1.3 µM·h/mg and the Activity (Mus musculus [21]) was “inactive”. For the same compound, the IC50 [22] was greater than 10 µM, the Activity (Mus musculus [23]) was 50% and the IC50 [24] was greater than 1 µM. For the same compound, the IC50 [25] was 0.022 µM, the IC50 [26] was 0.0089 µM and the bioavailability [27] was 45%. For the same compound, the Activity [28] was 44%, the IC50 [29] was 0.016 µM and the IC50 [30] was greater than 10 µM. The IC50 [31] was 1.9 µM.

Reference: ChEMBL document CHEMBL2069262, “Stimulation of Glucose-Dependent Insulin Secretion by a Potent, Selective sst3 Antagonist” (ACS Med Chem Lett, 2012)
